Screening data (PubChem BioAssay)
GSK3beta inhib: blocks human GSK3beta kinase activity; P49841; GST-GSK3beta kinase, ADP-Glo luminescence, 60 min; active compounds read low; activity score (negative = inhibition), % at 10 µM; 0.038% of 300,000 active;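 active = more than half of replicate wells score below -50%, meaning over 50% inhibition versus plate controls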;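 note: 0% = median DMSO wells and -100% = median GW8510 positive control wells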
Target sequence (P49841 whole entry, looked up): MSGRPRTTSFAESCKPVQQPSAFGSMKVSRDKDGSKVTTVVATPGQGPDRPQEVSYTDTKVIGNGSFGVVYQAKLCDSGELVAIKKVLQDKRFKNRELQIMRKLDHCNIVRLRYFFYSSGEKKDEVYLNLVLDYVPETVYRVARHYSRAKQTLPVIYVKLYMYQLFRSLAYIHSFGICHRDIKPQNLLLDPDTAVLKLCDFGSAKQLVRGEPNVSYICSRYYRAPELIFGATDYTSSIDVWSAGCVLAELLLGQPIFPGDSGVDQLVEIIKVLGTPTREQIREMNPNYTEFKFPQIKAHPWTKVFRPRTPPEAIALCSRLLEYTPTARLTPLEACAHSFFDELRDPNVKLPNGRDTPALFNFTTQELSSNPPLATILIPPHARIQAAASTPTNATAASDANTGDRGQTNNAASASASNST
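Test system – GST-tagged human GSK3beta kinase, cell-free · Incubation – 60 min enzyme reaction, room temperature · Signal – ADP-Glo luminescence · Also added – peptide substrate and ATP at 25 µM · Controls – DMSO neutral wells and GW8510 at 20 µM as positive · Buffer or medium – Tris/MgCl2 kinase buffer · Measure – Luminescence-derived activity versus plate DMSO and GW8510 wells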
GSK3A inh: inhibitors of human GSK-3 alpha kinase; P49840; ADP-Glo luminescence, 60 min; inhibition, % at 10 µM; 0.1% of 320,000 active;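 active = more than half of replicates show inhibition above 20%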;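 note: GST-tagged GSK-3 alpha with peptide substrate and 25 µM ATP; 0% = DMSO neutral wells and 100% = GW8510 positive control wells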
MEKK2wt PB1 HTS: raises or lowers MEK5 binding to wildtype human MEKK2 PB1 domain | Q9Y2U5 | bead flow cytometry, Alexa488-MEK5 binding to MEKK2 WT; actives lie on both sides | binding response (% of control), % at 10 µM | 1.1% of 290,000 active; in the data active = binding response below about 67% or above about 130%
MEKK2 mut-MEK5: signal of MEK5 binding to mutant human MEKK2 PB1 domain. bead flow cytometry, Alexa488-MEK5 binding to MEKK2 mutant. percent response, % at 10 µM. 0.35% of 290,000 active; in the data active = percent response above about 24%, passing the limit was not always enough
STK33 kinase inh: inhibitors of human STK33 kinase; Q9BYT3; purified STK33, MBP phosphorylation, ADP-Glo luminescence; inhibition, % at 10 µM; 0.073% of 320,000 active;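 active = inhibition at or above 25%, using the most active replicate where run in duplicate; inactive = inhibition below 25%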
MEKK3 PB1 HTS: modulators (inhibitors or enhancers) of MEK5 binding to human MEKK3 PB1 domain; Q99759; bead-based flow cytometry, Alexa488-MEK5 binding to MEKK3; actives lie on both sides; 0 = blocked by unlabeled MEK5, 100 = vehicle; binding response (% of control), % at 10 µM; 1.4% of 290,000 active; AID 1529;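 active = binding response more than 3 SD above or below the average of its plate-row segment, actives on both sides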;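 note: Alexa488 bead fluorescence after subtracting the streptavidin-only scavenger bead signal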
MEKK2wt confirm: raises or lowers MEK5 binding to wildtype human MEKK2, retest; shares compounds with MEKK3 PB1 HTS; bead flow cytometry, Alexa488-MEK5 binding to MEKK2 WT; actives lie on both sides; binding response (% of control), % at 10 µM; 2.4% of 5,900 active; AID 1892; in the data active = binding response below about 16% or above about 210%; inactive = in between
MEKK2mut-MEK5: signal of MEK5 binding to mutant human MEKK2, retest; shares compounds with MEKK3 PB1 HTS; percent response, % at 10 µM; bead flow cytometry, Alexa488-MEK5 binding to MEKK2 mutant; AID 1893; 2% of 5,900 active; in the data active = percent response mostly above about 71%, no sharp cut-off; inactive = mostly below about 38%;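 note: higher means compound restores mutant binding toward wildtype level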
MEKK3-MEK5 inh: confirmation of inhibitors of MEK5 binding to human MEKK3 | shares compounds with MEKK3 PB1 HTS | bead flow cytometry, Alexa488-MEK5 binding to MEKK3; active compounds read low | binding response (% of control), % at 10 µM | 1.8% of 5,900 active;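 active = binding response below 72% of control, or above a set upper limit, though filed actives all read lower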;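 note: 100% = DMSO only wells and 0% = binding blocked by excess unlabeled MEK5; lower values mean stronger disruption of MEK5 binding to MEKK3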
* = called active by the depositor; / = no result given; [ ] = another dose, or the depositor's remark. This is a sample that favours compounds with a hit; in the whole collection about 2.1% have one here.

SMILES	GSK3beta inhib	GSK3A inh	MEKK2wt PB1 HTS	MEKK2 mut-MEK5	STK33 kinase inh	MEKK3 PB1 HTS	MEKK2wt confirm	MEKK2mut-MEK5	MEKK3-MEK5 inh
c1ccc(CCNCCCOc2cccc3ccccc23)cc1	-1	4	161*	33*	0	118	151	37	108
Cc1cccc(N(C(=O)Cn2nnc3ccccc32)C(C(=O)NC(C)(C)C)c2ccsc2)c1C (stereo not given)	6	1	95	-5	-2	98	/	/	/
O=C1[C@H]2CCCC[C@H]2C(=O)N1CCCCN1CCN(c2nsc3ccccc23)CC1	1	-2	112	2	-1	103	/	/	/
CCN1c2ccccc2NC2C1C(C(C)=O)C(=O)N2c1ccc(Cl)cc1 (stereo not given)	6	0	59*	73*	-4	93	101	-2	102
OCc1nc2ccccc2n1CCCCOc1ccccc1	-4	0	/	/	-1	/	/	/	/
O=C(CSc1ccc(F)cc1)NC1CCCCC1	-1	4	1.0*[inhibitor]	-84	0	2.0*[inhibitor]	106	5	107
Cc1cc(-c2ccccc2)c2c(n1)sc1c(O)cc(=O)[nH]c12	2	3	95	-5	0	93	/	/	/
Clc1ccc(Cl)c(OCCCCNCc2ccccc2)c1	-2	2	125	3	1	98	/	/	/
Cc1ccc(Cl)cc1NC(=O)CN1C(=O)NC2(CCCCCC2)C1=O	/	1	/	/	0	/	/	/	/
COc1ccc(OC)c(-c2cc(C(F)(F)F)c3c(n2)sc2c(O)cc(=O)[nH]c23)c1	1	-3	91	-1	-1	69*[inhibitor]	87	-9	91
CC1(C)CC[C@]2(C(=O)O)CC[C@]3(C)C(=CCC4[C@@]5(C)CC[C@H](O)C(C)(C)C5CC[C@]43C)C2C1 (stereo not given in full)	-2	0	93	2	-1	99	/	/	/
C#CCOCCOCCOCCNc1nc(N2CCN(C(=O)[C@H](CCCCN)n3cc([C@@H](N)CC(C)C)nn3)CC2)nc(N2CCN(C(=O)[C@H](CCCCN)n3cc([C@@H](N)CC(C)C)nn3)CC2)n1	-7	5	136*	23	0	96	125	12	98
Cc1ccc(S(=O)(=O)N(C)CC(=O)NCc2ccncc2)cc1	2	-2	83	-10	-1	77	/	/	/
O=C(Nc1ccc(F)cc1)c1cccnc1NCCc1ccccc1	0	/	112	1	/	142*	100	-6	103
CN(C)CCN1C(=O)c2oc3ccccc3c(=O)c2C1c1ccc(F)cc1 (stereo not given)	-3	-3	-1.0*[inhibitor]	-26	-1	2.0*[inhibitor]	110	14	105
COc1ccc(C(=O)NCCC2=CCCCC2)cc1	2	-3	107	1	-2	131*	100	-9	97
O=C(CSc1nc2c(sc3ccccc32)c(=O)n1Cc1ccco1)NCC1CCCO1 (stereo not given)	-5	-1	3.0*[inhibitor]	-21	-1	2.0*[inhibitor]	107	8	110
O=C(COc1cccnc1[N+](=O)[O-])Nc1cc(S(=O)(=O)N2CCCCC2)ccc1Cl	-3	-4	80	-21	0	88	/	/	/
CCOC(=O)[C@@H]1[C@H]2COc3ccc(Br)cc3[C@H]2N2C(=O)N(c3cccc(F)c3)C(=O)[C@]12C	1	0	104	-1	-1	103	/	/	/
O=[N+]([O-])c1cc(C(F)(F)F)cc([N+](=O)[O-])c1NCCCNc1ccc([N+](=O)[O-])c2cccnc12	0	1	102	0	-1	68*[inhibitor]	105	2	101
Cn1c(=O)c(NCCO)c2c3c(cccc31)C(=O)c1ccccc1-2	-2	-2	98	3	-1	104	/	/	/
CCOC(=O)NC(NCc1ccccc1)(C(F)(F)F)C(F)(F)F	-7	1	111	1	-1	137*	105	4	105
